We go through two molecules from ChEMBL document CHEMBL3272089, “Synthesis and antitumor activity of dihydro-5-azacytidine, a hydrolytically stable analogue of 5-azacytidine” (J Med Chem, 1977).

In data set [1] the test system is L1210. Kind of data set: Antitumor activity against mouse L1210 cells allografted in ip dosed mouse assessed as change in body weight at optimal dose administered every 6 hrs on day 1, 5 and 9 post tumor implantation measured on day 5 relative to control. The format is functional. In outline: (§1)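 Mice bearing tumour cells implanted ip (intracerebrally in the IC-L1210 system) got compound in 0.9% saline ip on the stated schedule, or orally to nonfasting animals in the PO-L1210 system. Day-1 dosing, per day, or every 6 h counted from implantation. The value is the difference in average body weight change (g) on day 5 between the optimal-dose group (T) and controls (C).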

The subject of data set [2] is L1210. Kind of data set: Antitumor activity against mouse L1210 cells allografted in ip dosed mouse assessed as increase in life span at optimal dose administered qd on day 1, 5 and 9 post tumor implantation relative to control. The format is functional. The essentials:
(§2)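 L1210 leukemia cells implanted ip in mice. Drug given ip in 0.9% saline: day 1 only (QD1); days 1, 5, 9 (Q4D); every 6 h on days 1, 5, 9 (Q4D(Q6H)); or days 1-9 (QD1-9). Dose-response run in twofold steps, dose in mg/kg per injection. % ILS versus untreated controls at the optimal dose. Toxicity taken as test minus control body-weight change on day 5.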

Data set [3] relates to L1210. Kind of data set: Antitumor activity against mouse L1210 cells allografted in ip dosed mouse assessed as dose required for maximal activity administered qd from day 1 to day 9 post intracerebral tumor implantation. The class given is functional. In outline: (§3)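 Tumour cells were implanted ip (intracerebrally for IC-L1210), with the compound given in 0.9% saline ip, or orally to nonfasting mice in PO-L1210. Dose–response series each halved the preceding dose, expressed as mg/kg per injection. Activity was read as % increase in life-span (% ILS) over untreated controls, and from this the minimum, optimal and maximum active doses were taken.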

In data set [4] the test system is B16. The experiment in a line: Antitumor activity against mouse B16 cells allografted in ip dosed mouse assessed as dose required for minimal activity administered qd from day 1 to day 9 post tumor implantation. The class given is functional. Conditions: read-out: MED. The essentials: as §3
Data set [5] is described as follows: Drug degradation in lactated Ringer's solution at 25 degC after 4.7 hrs. The class given is physicochemical. Conditions: read-out: Drug degradation.
Data set [6] has as its system L1210. Kind of data set: Cytotoxicity against mouse L1210 cells assessed as cessation of growth. The format is functional, cell-based.
For data set [7], the system named is L1210. Kind of data set: Antitumor activity against mouse L1210 cells allografted in ip dosed mouse assessed as increase in life span at optimal dose administered qd from day 1 to day 9 post intracerebral tumor implantation relative to control. The class given is functional. In outline:
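L1210 cells implanted intracerebrally in mice. Drug given ip in 0.9% saline, dose-response in twofold dose steps (mg/kg per injection). Antitumor effect as % increase in life-span over untreated controls at the optimal dose. Test minus control body-weight change recorded on day 5.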

In data set [8] the test system is L1210. Kind of data set: Antitumor activity against mouse L1210 cells allografted in po dosed mouse assessed as dose required for minimal activity administered qd from day 1 to day 9 post tumor implantation. The format is functional. Conditions: read-out: MED. The essentials:
as §3

The test system of data set [9] is Mus musculus. The experiment in a line: Toxicity in ip dosed mouse allografted with mouse L1210 cells assessed as dose required for optimal activity administered qd on day 1 post tumor implantation. The class given is organism-based. Conditions: in vivo. In outline: as §3
A short description of data set [10]: Drug degradation in 1 N ammonium hydroxide solution assessed as l-beta-D-Ribofuranosyl-3-guanylurea level. The class given is physicochemical.
For data set [11], the system named is L1210. The experiment in a line: Cytotoxicity against mouse L1210 cells assessed as cessation of growth in presence of uridine. The class given is functional, cell-based.
The test system of data set [12] is L1210. The experiment in a line: Antitumor activity against mouse L1210 cells allografted in ip dosed mouse assessed as increase in life span at optimal dose administered qd from day 1 to day 9 post tumor implantation relative to control. The class given is functional. In outline: as §2
Data set [13] has as its system Mus musculus. The experiment in a line: Toxicity in ip dosed mouse allografted with mouse L1210 cells assessed as dose required for optimal activity administered qd on day 1, 5 and 9 post tumor implantation. The class given is organism-based. Conditions: in vivo. The essentials:
as §3

The subject of data set [14] is L1210. The experiment in a line: Antitumor activity against mouse L1210 cells allografted in ip dosed mouse assessed as dose required for maximal activity administered qd on day 1 post tumor implantation. The format is functional. The essentials: as §3
For data set [15], the system named is Mus musculus. The experiment in a line: Toxicity in ip dosed mouse allografted with mouse L1210 cells assessed as dose required for optimal activity administered qd from day 1 to day 9 post tumor implantation. The class given is organism-based. The following applies: in vivo. The essentials: as §3
For data set [16], the system named is L1210. Kind of data set: Antitumor activity against mouse L1210 cells allografted in po dosed mouse assessed as dose required for maximal activity administered qd from day 1 to day 9 post tumor implantation. The class given is functional. The essentials:
as §3

Data set [17] relates to L1210. The experiment in a line: Antitumor activity against mouse L1210 cells allografted in po dosed mouse assessed as increase in life span at optimal dose administered qd from day 1 to day 9 post tumor implantation relative to control. The class given is functional. The essentials:
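Mice bearing ip-implanted L1210 were dosed orally, nonfasting, with compound in 0.9% saline. Dose-response in twofold steps, mg/kg per dose. % ILS relative to untreated controls at the optimal dose. Weight change (test minus control) on day 5.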

Data set [18] concerns Mus musculus. The experiment in a line: Toxicity in ip dosed mouse allografted with mouse L1210 cells assessed as dose required for optimal activity administered every 6 hrs on day 1, 5 and 9 post tumor implantation. The format is organism-based. Conditions: in vivo. The essentials:
as §3

The subject of data set [19] is B16. Kind of data set: Antitumor activity against mouse B16 cells allografted in ip dosed mouse assessed as increase in life span at optimal dose administered qd from day 1 to day 9 post tumor implantation relative to control. The format is functional.
Data set [20] concerns L1210. Kind of data set: Antitumor activity against mouse L1210 cells allografted in ip dosed mouse assessed as dose required for maximal activity administered qd on day 1, 5 and 9 post tumor implantation. The format is functional. The essentials:
as §3

In data set [21] the test system is L1210. The experiment in a line: Cytotoxicity against mouse L1210 cells assessed as cessation of growth in presence of cytidine. The class given is functional, cell-based.
The subject of another data set is P388. Kind of data set: Antitumor activity against mouse P388 cells allografted in ip dosed mouse assessed as dose required for minimal activity administered qd from day 1 to day 9 post tumor implantation. The class given is functional. Conditions: read-out: MED. The essentials:
as §3

A short description of data set [22]: Half life of the compound at 25 degC at pH 7 by HPLC analysis. The format is physicochemical.
The subject of data set [23] is L1210. The experiment in a line: Antitumor activity against mouse L1210 cells allografted in ip dosed mouse assessed as dose required for minimal activity administered qd from day 1 to day 9 post intracerebral tumor implantation. The class given is functional. Conditions: read-out: MED. The essentials:
as §3

Data set [24] can be described thus: Solubility of the compound in water at pH 6. The class given is physicochemical.
Data set [25] relates to Mus musculus. The experiment in a line: Toxicity in ip dosed mouse allografted with 5-azacytidine-resistant mouse L1210 cells assessed as dose required for optimal activity administered qd from day 1 to day 9 post tumor implantation. The class given is organism-based. The following applies: in vivo. The essentials:
as §3

The nature of data set [26]: Chemical stability in 1 N ammonium hydroxide solution at room temperature after 7 days. The format is physicochemical. The following applies: 168 h. In outline:
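The compound was stored 7 days at room temperature in 1 N ammonium hydroxide, then recovered and checked as the free base.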

Data set [27] concerns L1210. The experiment in a line: Antitumor activity against 5-azacytidine-resistant mouse L1210 cells allografted in ip dosed mouse assessed as change in body weight at optimal dose administered qd from day 1 to day 9 post tumor implantation measured on day 5 relative to control. The class given is functional. The essentials: as §1

Activity calls are given as the source filed them. The calls are words filed in the database; no cut-off is given here.

`Nc1ncn([C@@H]2O[C@H](CO)[C@@H](O)[C@H]2O)c(=O)n1` [AZACITIDINE]: the Activity in the data set on L1210 [1] was -1.5 g; with Mus musculus [9], 50 mg/kg; in the data set with Mus musculus [13], 10 mg/kg; in the data set with Mus musculus [15], 3 mg/kg; in the data set on Mus musculus [18], 5 mg/kg. Besides, the ILS – broadly, the gain in survival time of treated over control animals, in per cent – amounted to 94% in the data set with L1210 [2]; 28% in the data set on L1210 [7]; 128% with L1210 [12]; 24% in the data set with L1210 [17]; 20% in the data set on B16 [19]. In addition, the MAD was 0.75 mg/kg in the data set with L1210 [3], 100 mg/kg with L1210 [14], 25 mg/kg with L1210 [16] and 20 mg/kg with L1210 [20]. The minimal effective dose with B16 [4] worked out at 1.5 mg/kg; in the data set with L1210 [8] it was 1.56 mg/kg; in the data set on P388 it was 0.75 mg/kg; with L1210 [23], 0.75 mg/kg. Besides, the degraded at 4.7 h in [5] was found to be 15%. The result in the data set with L1210 [6] was Active. For the same molecule, in data set [10], the Stability entry is given as “Unstable”. Further, the outcome in the data set with L1210 [11] and in the data set with L1210 [21] was inactive. In data set [22], the half-life (usually how long it takes for the measured level to halve) is 48 h.

For the molecule `Cl.NC1=NC(=O)N([C@@H]2O[C@H](CO)[C@@H](O)[C@H]2O)CN1`, the Activity was -2.5 g with L1210 [1]; 600 mg/kg in the data set with Mus musculus [9]; 600 mg/kg in the data set with Mus musculus [13]; 100 mg/kg in the data set with Mus musculus [15]; 25 mg/kg with Mus musculus [25]; 125 mg/kg in the data set on Mus musculus [18]. Also, in the data set with L1210 [27], the Activity turned out to be 0.1 g. Moreover, the ILS was determined as 96% with L1210 [2]; 46% with L1210 [7]; 116% in the data set with L1210 [12]; 50% in the data set with L1210 [17]; 19% with B16 [19]. Further, the MAD with L1210 [3] was 100 mg/kg; in the data set with L1210 [14], 1600 mg/kg; in the data set on L1210 [16] it was 400 mg/kg; in the data set with L1210 [20], 600 mg/kg. Also, in data set [24], the concentration in solution (solubility) came to 40 mg/mL. The values for the minimal effective dose in the data set on L1210 [8], in the data set with P388 and in the data set with L1210 [23] were 200 mg/kg, 12.5 mg/kg and 25 mg/kg, respectively. The Stability entry in data set [26] is reported as “Stable”.
